ChEMBL document CHEMBL5303300, “EUbOPEN Chemogenomics Library - Multiplex” (2023)
“And” between values parts separate entries of the source, which are not always exact repeats. Identical values can stand only once.

Test system: HEK-293T
Experiment: Multiplex assay against HEK293T
Type: toxicity, cell-based
Settings: human, number of replicates 2
Procedure, shortened: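 Phenotypes for tubulin, mitochondrial mass and membrane permeability are expressed as per cents of healthy-nucleus cells. Cells were stained live at seeding with Hoechst33342, BioTracker Green Microtubule Cytoskeleton Dye, MitoTracker Red and Annexin V Alexa Fluor 680, then imaged after compound addition on a CQ1 microscope at 37°C and 5% CO2. Machine-learning gating in CellPathfinder separated Hoechst high-intensity objects from normal cells, divided normal cells by nuclear state (healthy, pyknosed, fragmented) and divided pyknosed cells into mitotic or apoptotic.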

[1] = 12 h, 1 µM, compound concentration 1 uM
[2] = 12 h, 10 µM, compound concentration 10 uM
[3] = 24 h, 1 µM, compound concentration 1 uM
[4] = 24 h, 10 µM, compound concentration 10 uM
[5] = 48 h, 1 µM, compound concentration 1 uM
[6] = 48 h, 10 µM, compound concentration 10 uM

CCCNc1ccc2ncc(-c3ccncc3)n2n1
Population Apoptotic (%) [1]: 56% and 50% | Population Fragmented Nuclei (%) [1]: 3% and 4% | Population Healthy Nuclei (%) [1]: 81% and 85% | Population Hoechst High Intensity Objects (%) [1]: 7% and 8% | Population Membrane Permeable-Phenotype (%) [1]: 2% | Population Mitochondria Different-Phenotype (%) [1]: 26% and 15% | Population Mitotic Cells (%) [1]: 43% and 49% | Population Normal (%) [1]: 92% and 91% | Population Pyknosed Nuclei (%) [1]: 14% and 9% | Population Tubulin-Different-Phenotype (%) [1]: 64% and 54% | Total Cell Count [1]: 500 and 609 | Population Apoptotic (%) [2]: 55% and 50% | Population Fragmented Nuclei (%) [2]: 4% and 5% | Population Healthy Nuclei (%) [2]: 89% and 87% | Population Hoechst High Intensity Objects (%) [2]: 6% and 5% | Population Membrane Permeable-Phenotype (%) [2]: 2% and 1% | Population Mitochondria Different-Phenotype (%) [2]: 32% and 26% | Population Mitotic Cells (%) [2]: 44% and 50% | Population Normal (%) [2]: 93% and 94% | Population Pyknosed Nuclei (%) [2]: 6% and 7% | Population Tubulin-Different-Phenotype (%) [2]: 62% and 61% | Total Cell Count [2]: 481 and 583 | Population Apoptotic (%) [3]: 60% and 48% | Population Fragmented Nuclei (%) [3]: 5% and 7% | Population Healthy Nuclei (%) [3]: 88% and 86% | Population Hoechst High Intensity Objects (%) [3]: 11% and 15% | Population Membrane Permeable-Phenotype (%) [3]: 3% and 2% | Population Mitochondria Different-Phenotype (%) [3]: 17% and 6% | Population Mitotic Cells (%) [3]: 39% and 51% | Population Normal (%) [3]: 88% and 84% | Population Pyknosed Nuclei (%) [3]: 6% | Population Tubulin-Different-Phenotype (%) [3]: 47% and 48% | Total Cell Count [3]: 684 and 692 | Population Apoptotic (%) [4]: 66% and 48% | Population Fragmented Nuclei (%) [4]: 2% and 4% | Population Healthy Nuclei (%) [4]: 87% | Population Hoechst High Intensity Objects (%) [4]: 8% and 9% | Population Membrane Permeable-Phenotype (%) [4]: 1% | Population Mitochondria Different-Phenotype (%) [4]: 41% and 35% | Population Mitotic Cells (%) [4]: 33% and 51% | Population Normal (%) [4]: 91% and 90% | Population Pyknosed Nuclei (%) [4]: 9% and 8% | Population Tubulin-Different-Phenotype (%) [4]: 64% and 66% | Total Cell Count [4]: 490 and 643 | Population Apoptotic (%) [5]: 52% and 37% | Population Fragmented Nuclei (%) [5]: 14% | Population Healthy Nuclei (%) [5]: 80% and 81% | Population Hoechst High Intensity Objects (%) [5]: 16% and 21% | Population Membrane Permeable-Phenotype (%) [5]: 3% and 1% | Population Mitochondria Different-Phenotype (%) [5]: 5% and 6% | Population Mitotic Cells (%) [5]: 47% and 62% | Population Normal (%) [5]: 83% and 78% | Population Pyknosed Nuclei (%) [5]: 4% | Population Tubulin-Different-Phenotype (%) [5]: 33% and 47% | Total Cell Count [5]: 935 and 824 | Population Apoptotic (%) [6]: 55% and 68% | Population Fragmented Nuclei (%) [6]: 4% and 3% | Population Healthy Nuclei (%) [6]: 82% and 86% | Population Hoechst High Intensity Objects (%) [6]: 15% and 8% | Population Membrane Permeable-Phenotype (%) [6]: 2% and 1% | Population Mitochondria Different-Phenotype (%) [6]: 49% and 55% | Population Mitotic Cells (%) [6]: 44% and 31% | Population Normal (%) [6]: 84% and 91% | Population Pyknosed Nuclei (%) [6]: 13% and 9% | Population Tubulin-Different-Phenotype (%) [6]: 70% and 66% | Total Cell Count [6]: 503 and 413

Cc1ccc(C(=O)Nc2cc(N3CCN(C)CC3)cc(C(F)(F)F)c2)cc1-n1cc(-c2cnn(C)c2C)nn1.Cl
Population Apoptotic (%) [1]: 57% and 65% | Population Fragmented Nuclei (%) [1]: 4% and 5% | Population Healthy Nuclei (%) [1]: 73% and 76% | Population Hoechst High Intensity Objects (%) [1]: 11% and 9% | Population Membrane Permeable-Phenotype (%) [1]: 5% and 4% | Population Mitochondria Different-Phenotype (%) [1]: 26% and 20% | Population Mitotic Cells (%) [1]: 42% and 35% | Population Normal (%) [1]: 88% and 90% | Population Pyknosed Nuclei (%) [1]: 22% and 17% | Population Tubulin-Different-Phenotype (%) [1]: 74% and 71% | Total Cell Count [1]: 510 and 505 | Population Apoptotic (%) [2]: 61% and 68% | Population Fragmented Nuclei (%) [2]: 2% and 3% | Population Healthy Nuclei (%) [2]: 81% and 82% | Population Hoechst High Intensity Objects (%) [2]: 4% and 5% | Population Membrane Permeable-Phenotype (%) [2]: 8% and 12% | Population Mitochondria Different-Phenotype (%) [2]: 25% and 17% | Population Mitotic Cells (%) [2]: 38% and 31% | Population Normal (%) [2]: 95% and 94% | Population Pyknosed Nuclei (%) [2]: 16% and 14% | Population Tubulin-Different-Phenotype (%) [2]: 88% and 86% | Total Cell Count [2]: 680 and 697 | Population Apoptotic (%) [3]: 70% and 51% | Population Fragmented Nuclei (%) [3]: 8% and 10% | Population Healthy Nuclei (%) [3]: 77% and 76% | Population Hoechst High Intensity Objects (%) [3]: 10% | Population Membrane Permeable-Phenotype (%) [3]: 3% and 2% | Population Mitochondria Different-Phenotype (%) [3]: 16% and 9% | Population Mitotic Cells (%) [3]: 29% and 48% | Population Normal (%) [3]: 89% | Population Pyknosed Nuclei (%) [3]: 14% and 12% | Population Tubulin-Different-Phenotype (%) [3]: 57% and 53% | Total Cell Count [3]: 759 and 691 | Population Apoptotic (%) [4]: 56% and 59% | Population Fragmented Nuclei (%) [4]: 2% and 4% | Population Healthy Nuclei (%) [4]: 83% | Population Hoechst High Intensity Objects (%) [4]: 6% and 9% | Population Membrane Permeable-Phenotype (%) [4]: 8% and 11% | Population Mitochondria Different-Phenotype (%) [4]: 25% and 22% | Population Mitotic Cells (%) [4]: 43% and 40% | Population Normal (%) [4]: 93% and 90% | Population Pyknosed Nuclei (%) [4]: 13% and 12% | Population Tubulin-Different-Phenotype (%) [4]: 88% and 85% | Total Cell Count [4]: 748 and 730 | Population Apoptotic (%) [5]: 35% and 32% | Population Fragmented Nuclei (%) [5]: 13% and 11% | Population Healthy Nuclei (%) [5]: 81% and 84% | Population Hoechst High Intensity Objects (%) [5]: 10% | Population Membrane Permeable-Phenotype (%) [5]: 9% and 6% | Population Mitochondria Different-Phenotype (%) [5]: 1% | Population Mitotic Cells (%) [5]: 64% and 67% | Population Normal (%) [5]: 89% | Population Pyknosed Nuclei (%) [5]: 5% and 4% | Population Tubulin-Different-Phenotype (%) [5]: 23% and 35% | Total Cell Count [5]: 1722 and 1279 | Population Apoptotic (%) [6]: 37% and 52% | Population Fragmented Nuclei (%) [6]: 8% | Population Healthy Nuclei (%) [6]: 83% and 86% | Population Hoechst High Intensity Objects (%) [6]: 5% and 8% | Population Membrane Permeable-Phenotype (%) [6]: 15% and 14% | Population Mitochondria Different-Phenotype (%) [6]: 8% | Population Mitotic Cells (%) [6]: 62% and 47% | Population Normal (%) [6]: 94% and 91% | Population Pyknosed Nuclei (%) [6]: 7% and 5% | Population Tubulin-Different-Phenotype (%) [6]: 79% | Total Cell Count [6]: 1207 and 1093
